We go through 37 compounds from ChEMBL document CHEMBL5352453, “Hit-to-lead optimization of a 2-aminobenzimidazole series as new candidates for chagas disease” (Eur J Med Chem, 2023).

The nature of data set [1]: Metabolic stability in CD1 mouse liver microsomes assessed as intrinsic clearance measured upto 60 mins by LC-MS/MS analysis. Format: ADME. Conditions: read-out: CLH. A digest of the protocol:
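CD1 mouse liver microsomes at 0.25 mg/mL, compound at 0.5 µM, pH 7.4, 37 °C, started with NADPH. Sampled at 0, 5, 10, 20, 30 and 60 min and quenched with acetonitrile:methanol containing tolbutamide. Measured by LC-MS/MS; CLint (k × 1000/0.25, µL/min/mg) derived by non-linear regression of % remaining over time.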
Background: Liver microsomes are vesicles of endoplasmic reticulum, rich in cytochrome P450 enzymes.

Data set [2] is described as follows: Selectivity index, ratio of CC50 for cytotoxicity against human MRC5 cells to EC50 for Trypanosoma cruzi Tulahuen CL2 amastigotes expressing beta galactosidase infected in human MRC5 cells. Format: toxicity, cell-based. To be noted: read-out: Selectivity Index. In short, it runs like this: (§1)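 T. cruzi Tulahuen CL2 β-galactosidase strain grown in MRC-5 cells (MEM, 5% heat-inactivated FCS, 37 °C, 5% CO2). MRC-5 cells (4 x 10^3/well) plus parasites (4 x 10^4/well) exposed 7 days to 4-fold dilutions from 64 µM down; final DMSO <1%. CPRG with Nonidet added, absorbance at 540 nm after 4 h. IC50 calculated against untreated-infected (100%) and non-infected (0%) controls. SI = MRC-5 CC50/IC50.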

Data set [3] deals with Trypanosoma cruzi. As to the kind of experiment: Antitrypanosomal activity against Trypanosoma cruzi Tulahuen CL2 amastigotes expressing beta galactosidase infected in human MRC5 cells assessed as reduction in parasite burden using chlorophenol red beta-D-galactopyranoside as substrate and measured after 7 days by spectrophotometric analysis. The class given is functional, organism-based. To be noted: Tulahuen CL2, MRC5, 168 h. In short, it runs like this:
as §1

For data set [4], the system named is Trypanosoma cruzi. As to the kind of experiment: Antitrypanosomal activity against intracellular Trypanosoma cruzi amastigote infected primary peritoneal mouse macrophages assessed as reduction in amastigote population. Format: functional. Also on record: concentration or dose not given beside the values. A digest of the protocol:
(§2)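 High-content imaging of primary mouse macrophages infected with T. cruzi. Counts both amastigotes per cell and percentage of infected cells. 96 h exposure, with maximal activity scored at 10 µM. IC50 and IC90 against intracellular amastigotes taken from the same 96 h incubation.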

Data set [5] concerns Trypanosoma cruzi. As to the kind of experiment: Antitrypanosomal activity against intracellular Trypanosoma cruzi amastigote infected primary peritoneal mouse macrophages assessed as reduction in infection rate. Format: functional. In short, it runs like this: as §2
In data set [6] the test system is Trypanosoma cruzi. As to the kind of experiment: Antitrypanosomal activity against intracellular Trypanosoma cruzi amastigote infected primary peritoneal mouse macrophages assessed as reduction in amastigote population measured after 96 hrs. The class given is functional, organism-based. Conditions: for pIC50: 96 h; for IC90: time 96 hrs. A digest of the protocol:
as §2

The nature of data set [7]: Kinetic solubility of the compound at pH 2 PBS buffer measured after 24 hrs shaken by LC-MS/MS analysis. Format: physicochemical. To be noted: read-out: Kinetic_solubility. In short, it runs like this:
(§3)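 Compounds from 10 mM DMSO stocks diluted in PBS pH 7.4 or pH 2.0 to 250 µM final, 2.5% DMSO, in duplicate. Shaken 24 ± 1 h at 200 rpm, room temperature, then centrifuged to remove precipitate. Supernatant quantified by LC-MS/MS against per-compound calibration at 1–50 µM.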

A short description of data set [8]: Kinetic solubility of the compound at pH 7.4 PBS buffer measured after 24 hrs shaken by LC-MS/MS analysis. The class given is physicochemical. Conditions: read-out: Kinetic_solubility. In short, it runs like this: as §3
Data set [9] can be described thus: Passive permeability of the compound at 10 uM at pH 6.5 to 7.4 donor portion/acceptor portion by PAPMA assay. The class given is ADME. To be noted: not told, read-out: permeability. In short, it runs like this: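 PAMPA on pre-coated membranes. Donor holds 10 µM compound in PBS pH 6.5; acceptor holds PBS pH 7.4. Incubated 5 h at 37 °C. Donor, acceptor and initial donor samples quenched and quantified by LC-MS/MS to calculate effective permeability (Pe). Run in triplicate.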

A short description of data set [10]: Cytotoxicity against mouse 3T3 cells assessed as reduction in cell viability measured after 24 hrs by colorimetric assay. To be noted: NIH3T3 cells. The class given is toxicity, cell-based.
A short description of data set [11]: Cytotoxicity against human MRC5 cells assessed as reduction in cell viability measured after 24 hrs by colorimetric assay. Format: toxicity, cell-based.
The nature of data set [12]: Cytotoxicity against primary peritoneal mouse macrophages assessed as reduction in cell viability measured after 24 hrs by colorimetric assay. The class given is toxicity, cell-based, Peritoneal macrophage.
Data set [13] in a line: Cytotoxicity against rat L6 cells assessed as reduction in cell viability measured after 24 hrs by colorimetric assay. The class given is toxicity, cell-based.
The nature of data set [14]: Cytotoxicity against human HepG2 cells assessed as reduction in cell viability measured after 24 hrs by colorimetric assay. The class given is toxicity, cell-based.
For data set [15], the system named is Trypanosoma cruzi. As to the kind of experiment: Antitrypanosomal activity against intracellular Trypanosoma cruzi amastigote infected mouse 3T3 cells assessed as reduction in amastigote population measured after 48 hrs.

pIC50: −log10 of the molar value.

In the case of `Cn1nccc1C(=O)Nc1nc2cc(CN3CCCC3)ccc2n1CC(F)(F)F`, in [1], the microsomal CLint stood at 23 µL/min/mg. Besides, the selectivity ratio in [2] stood at 2. The pIC50 in data set [3] is 5.09.
For `N#Cc1ccc2nc(NC(=O)c3ncc(F)cc3F)n(CC(F)(F)F)c2c1`, in that order: 253 µL/min/mg, 3 and 4.77.
For `N#Cc1ccc2nc(NC(=O)c3ccn(C4CC4)n3)n(CC(F)(F)F)c2c1` the same measures were 299 µL/min/mg, above 15 and 5.37.
Consider `Cn1nccc1C(=O)Nc1nc2cc(C(F)(F)F)cnc2n1CC(C)(C)C`, for which, in [1], the microsomal CLint worked out at 37 µL/min/mg. Moreover, the selectivity ratio in [2] turned out to be 7. Moreover, the pIC50 in data set [3] is 6.24.
For the compound `Cc1nnnn1CC(=O)Nc1nc2ccc(C#N)cc2n1CC(F)(F)F`, the microsomal CLint in [1] stood at 23 µL/min/mg. In addition, the selectivity ratio in [2] is above 1. Moreover, the pIC50 in [3] is 4.30.
For `Cc1nc(C)c(C(=O)Nc2nc3ccc(C#N)cc3n2CC(F)(F)F)s1`, in that order: 595 µL/min/mg, 14 and 6.27.
For `Cc1cc(C(=O)Nc2nc3ccc(C#N)cc3n2CC(F)(F)F)nn1C` the same measures were 181 µL/min/mg, 1 and 4.19.
For `N#Cc1ccc2nc(NC(=O)c3ccccn3)n(CC(F)(F)F)c2c1` the same measures were 236 µL/min/mg, above 7 and 5.03.
Take `COCCn1c(NC(=O)c2ccnn2C)nc2ccc(C#N)cc21`: in data set [1], the microsomal CLint stood at 98 µL/min/mg. Also, in [2], the selectivity ratio is above 7. The pIC50 in [3] was 5.06.
Consider `N#Cc1ccc2nc(NC(=O)c3cc(C(F)(F)F)n[nH]3)n(CC(F)F)c2c1`, for which the microsomal CLint in data set [1] was 70 µL/min/mg. Further, the selectivity ratio in data set [2] stood at 11. Moreover, the negative-log IC50 (pIC50) in data set [3] is 6.31.
For `Cn1ccc(C(=O)Nc2nc3ccc(C#N)cc3n2CC(F)(F)F)n1` the same measures were 73 µL/min/mg, 1 and 4.19.
For `Cn1nccc1C(=O)Nc1nc2cc(-c3ncco3)ccc2n1CC(F)(F)F` the same measures were 52.7 µL/min/mg, 1 and 4.42.
For `CN1CCC(n2c(NC(=O)c3ccnn3C)nc3ccc(C#N)cc32)CC1`, in that order: 72 µL/min/mg, above 2 and 4.47.
With `Cn1nc(C(=O)Nc2nc3ccc(C#N)cc3n2CC(F)(F)F)cc1C(F)(F)F`, the microsomal CLint in [1] worked out at 77 µL/min/mg. In addition, in data set [2], the selectivity ratio amounted to 1. In addition, the pIC50 in data set [3] was 4.19.
For `CS(=O)(=O)c1ccc2c(c1)nc(NC(=O)c1ccnc(C(F)(F)F)c1)n2CC(F)(F)F` the same measures were 23 µL/min/mg, 5 and 6.26.
For `Cn1nccc1C(=O)Nc1nc2cncnc2n1CC(F)(F)F`, in that order: 24 µL/min/mg, 3 and 5.09.
Consider `N#Cc1ccc2nc(NC(=O)c3ccc(C(F)(F)F)nc3)n(CC(F)(F)F)c2c1`, for which, in [1], the microsomal CLint is 18 µL/min/mg. For the same compound, the selectivity ratio in [2] is above 25. In addition, the pIC50 in data set [3] was 5.59; in data set [6], 6.72. Also, the Activity in [4] stood at 99%. The “inhibition (INH)” value in [5] amounted to 98%. In addition, in data set [6], the concentration for an effect of 90% (IC90) turned out to be 0.57 µM. For the same compound, the solubility kinetic at 24 h in data set [7] and in [8] was below 1 µM each time. Further, the Papp at 10 µM in data set [9] was found to be 5.4 ×10⁻⁶ cm/s. The CC50 at 24 h in [10] is above 40 µM; in [11] it was above 64 µM; in data set [12], 8 µM; in [13], 18 µM; in [14], 1.1 µM.
On to `N#Cc1ccc2nc(NC(=O)Cn3cccn3)n(CC(F)(F)F)c2c1`, for which, in data set [1], the microsomal CLint was found to be 36 µL/min/mg. The selectivity ratio in data set [2] came out at 9. The pIC50 in [3] is 5.18.
Consider `Cc1nn[nH]c1C(=O)Nc1nc2ccc(C#N)cc2n1CC(F)(F)F`, for which the microsomal CLint in data set [1] is 141 µL/min/mg. Further, the selectivity ratio in data set [2] was found to be 1. Also, the pIC50 in [3] is 4.19.
For `Cn1nc(C(F)(F)F)cc1C(=O)Nc1nc2ccc(C#N)cc2n1CCF`, in that order: 39 µL/min/mg, 11 and 5.68.
For `CC(C)(O)Cn1c(NC(=O)c2ccc(C(F)(F)F)nc2)nc2ccc(C#N)cc21`, in that order: 23 µL/min/mg, 1 and 4.43.
For `Cn1nccc1C(=O)Nc1nc2cc(F)cnc2n1CC(F)(F)F` the same measures were 44 µL/min/mg, 3 and 6.08.
On to `Cn1nccc1C(=O)Nc1nc2cc(CN3CCOCC3)ccc2n1CC(F)(F)F`, for which the microsomal CLint in [1] was found to be 23 µL/min/mg. Further, the selectivity ratio in data set [2] worked out at 5. Also, the pIC50 in data set [3] is 5.08.
For `Cn1nccc1C(=O)Nc1nc2ccc(C#N)cc2n1CC(F)F` the same measures were 383 µL/min/mg, 5 and 5.62.
For `CC(=O)N1CCC(n2c(NC(=O)c3ccnn3C)nc3ccc(C#N)cc32)CC1`, in that order: 23 µL/min/mg, 1 and 4.19.
For `Cc1nnn(CC(=O)Nc2nc3ccc(C#N)cc3n2CC(F)(F)F)n1`, in that order: 25 µL/min/mg, above 6 and 4.96.
For `COc1ccc(C(=O)Nc2nc3ccc(C#N)cc3n2CC(F)(F)F)cn1`, the microsomal CLint in data set [1] came out at 170 µL/min/mg. In data set [2], the selectivity ratio is above 28. In addition, in data set [3], the pIC50 is 5.64.
For `CC(C)(C)Cn1c(NC(=O)c2cc(C(F)(F)F)n[nH]2)nc2cc(C#N)cnc21` the same measures were 23 µL/min/mg, 3 and 5.82.
For `Cn1nccc1C(=O)Nc1nc2ccc(C#N)cc2n1CC(C)(C)O`, in that order: 23 µL/min/mg, above 5 and 4.89.
With `Cn1nccc1C(=O)Nc1nc2cccnc2n1CC(F)(F)F`, in data set [1], the microsomal CLint worked out at 119 µL/min/mg. Besides, the selectivity ratio in data set [2] worked out at 2. For the same compound, the pIC50 in data set [3] is 5.41.
For `Cn1nccc1C(=O)Nc1nc2ccc(C#N)cc2n1CC(F)(F)F`, in that order: 20 µL/min/mg, 8 and 5.80.
`Cn1nccc1C(=O)Nc1nc2ccc(C#N)cc2n1CCF`: the microsomal CLint in data set [1] came out at 154 µL/min/mg. Further, the selectivity ratio in data set [2] was 2. Besides, the pIC50 in [3] is 5.08.
For `Cn1nccc1C(=O)Nc1nc2cc(C#N)cnc2n1CC(C)(C)C` the same measures were 31 µL/min/mg, 5 and 6.30.
For `Cn1nccc1C(=O)Nc1nc2cccnc2n1CC(C)(C)C`, in that order: 222 µL/min/mg, 20 and 5.66.
For the compound `O=C(Nc1nc2cc(F)cnc2n1CC(F)(F)F)c1ccc(C(F)(F)F)nc1`, in data set [1], the microsomal CLint was found to be 113 µL/min/mg. In data set [2], the selectivity ratio was determined as 6. Further, in data set [3], the negative-log IC50 (pIC50) is 6.82.
In the case of `O=C(Cn1ccnc1[N+](=O)[O-])NCc1ccccc1` [BENZNIDAZOLE], the Activity in data set [4] came out at 99%. Moreover, the “inhibition (INH)” value in [5] stood at 94%. Besides, the negative-log IC50 (pIC50) is 5.58 in [6] and 5.59 in data set [15]. Besides, the 90% effect concentration (IC90) in data set [6] turned out to be 12.6 µM.
Consider `CC[C@@H]([C@H](C)O)n1ncn(-c2ccc(N3CCN(c4ccc(OC[C@@H]5CO[C@@](Cn6cncn6)(c6ccc(F)cc6F)C5)cc4)CC3)cc2)c1=O` [POSACONAZOLE], for which the Activity in [4] amounted to 100%. Further, the “inhibition (INH)” value in [5] is 98%. Further, in data set [6], the pIC50 was 9.00 and the 90% effect concentration (IC90) turned out to be 0.002 µM. Also, in data set [15], the pIC50 is 8.70.

The term pIC50 denotes the IC50 on a negative log10 scale, so that one unit is a factor of ten. What is called IC90 is the concentration at which the effect reaches the 90% level. As usually defined, the CC50 is the concentration at which the toxic effect on the cells reaches its halfway point.
